From ChEMBL document CHEMBL4043202, “Synthesis, pH dependent, plasma and enzymatic stability of bergenin prodrugs for potential use against rheumatoid arthritis” (Bioorg Med Chem, 2017)
In brackets after ≈: the same amount, converted by molar mass.

Tests used:
[1] = Distribution coefficient, log D of the compound in PBS/n-octanol at pH 7.4 at 25 degC by HPLC method; assay type: physicochemical
Summary of the method: (§1)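 Miniaturised shake-flask method: water/n-octanol for log P and PBS pH 7.4/n-octanol for log D, at 25 °C. Tubes were shaken overnight at 500 rpm and centrifuged at 16000 RCF for 20 min to separate the phases. Compound in each phase was quantified by reversed-phase C18 HPLC with the column at 37 °C. Run in triplicate.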

[2] = Partition coefficient, log P of the compound in water/n-octanol at 25 degC by HPLC method; settings: pH 7.4
[3] = Stability in pH 6.8 SIF assessed as compound remaining level at 120 mg/mL incubated for 24 hrs at 37 degC by HPLC method
Summary of the method: (§2)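 SGF (pH 1.2) and SIF (pH 6.8) were prepared per USP 2000. Compound was incubated at 37 °C and sampled at 0 and 24 h. Samples were quenched with ice-cold acetonitrile and centrifuged. Prodrug and bergenin were measured by compound-specific isocratic RP-C8 HPLC-UV. Each analysis in triplicate.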

[4] = Partition coefficient, log P of the compound in water/n-octanol at pH 7.4 at 25 degC by HPLC method; assay type: physicochemical; summary of the method: as §1
[5] = Stability in pH 4.0 phosphate buffer assessed as compound remaining level at […] incubated for 24 hrs at 37 degC by HPLC method; assay type: physicochemical; settings: for remaining at 24 h: pH 4.0 phosphate buffer, pH 4, read-out: Stability
[6] = Stability in pH 1.2 SGF assessed as compound remaining level at 120 mg/mL incubated for 24 hrs at 37 degC by HPLC method; summary of the method: as §2
[7] = Solubility in water; assay type: physicochemical
[8] = target: Tumor necrosis factor (Homo sapiens, UniProt P01375); test: Inhibition of TNFalpha (unknown origin)
Tumor necrosis factor, sequence (P01375 whole entry): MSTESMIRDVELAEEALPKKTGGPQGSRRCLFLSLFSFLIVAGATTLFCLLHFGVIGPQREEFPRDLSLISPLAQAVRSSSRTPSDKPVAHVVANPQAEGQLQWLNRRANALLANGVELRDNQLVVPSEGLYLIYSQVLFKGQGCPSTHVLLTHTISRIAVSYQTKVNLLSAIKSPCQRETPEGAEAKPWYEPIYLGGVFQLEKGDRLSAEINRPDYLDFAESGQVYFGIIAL

[9] = Solubility in pH 1.0 buffer; assay type: physicochemical
[10] = Partition coefficient, log P of the compound; assay type: physicochemical; settings: octanol/water; summary of the method: as §1
[11] = target: Interleukin-6 (Homo sapiens, UniProt P05231); test: Inhibition of IL6 (unknown origin)
Interleukin-6, sequence (P05231 whole entry): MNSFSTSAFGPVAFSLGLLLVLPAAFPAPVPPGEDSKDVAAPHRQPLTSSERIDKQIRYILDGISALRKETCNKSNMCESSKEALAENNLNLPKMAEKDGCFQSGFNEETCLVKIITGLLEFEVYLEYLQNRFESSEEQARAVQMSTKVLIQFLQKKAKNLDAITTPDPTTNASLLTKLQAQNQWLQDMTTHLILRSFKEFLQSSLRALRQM

[12] = Solubility in pH 5.0 buffer; assay type: physicochemical
[13] = Solubility in pH 3.0 buffer; assay type: physicochemical

**Q.** For CCCCOc1cc2c(c(OCCCC)c1OC)[C@@H]1O[C@H](CO)[C@@H](O)[C@H](O)[C@H]1OC2=O, which logD [1] is on record?
**A.** 2.83

**Q.** And the logP [2]?
**A.** 2.495

**Q.** Which logD [1] does the source give for COc1c(OC(C)=O)cc2c(c1OC(C)=O)[C@@H]1O[C@H](COC(C)=O)[C@@H](OC(C)=O)[C@H](OC(C)=O)[C@H]1OC2=O [BERGENIN PENTAACETATE] here?
**A.** 0.516

**Q.** What about the Stability [3] of the same molecule?
**A.** 100%

**Q.** And the logP [4]?
**A.** 1.155

**Q.** And the remaining at 24 h [5]?
**A.** 119%

**Q.** And the Stability [6]?
**A.** 99.1%

**Q.** With CCCCCC(=O)OC[C@H]1O[C@H]2c3c(cc(OC(=O)CCCCC)c(OC)c3OC(=O)CCCCC)C(=O)O[C@@H]2[C@@H](OC(=O)CCCCC)[C@@H]1OC(=O)CCCCC as the molecule, how does the logD [1] read?
**A.** 6.06

**Q.** What about the logP [4] of the same molecule?
**A.** 5.967

**Q.** For CCCCCCCC(=O)OC[C@H]1O[C@H]2c3c(cc(OC(=O)CCCCCCC)c(OC)c3OC(=O)CCCCCCC)C(=O)O[C@@H]2[C@@H](OC(=O)CCCCCCC)[C@@H]1OC(=O)CCCCCCC, which logD [1] is on record?
**A.** 6.11

**Q.** What about the logP [4] of the same molecule?
**A.** 6.011

**Q.** With COc1c(OC(=O)c2ccccc2)cc2c(c1OC(=O)c1ccccc1)[C@@H]1O[C@H](COC(=O)c3ccccc3)[C@@H](O)[C@H](O)[C@H]1OC2=O as the molecule, how does the logD [1] read?
**A.** 1.77

**Q.** What about the logP [4] of the same molecule?
**A.** 2.553

**Q.** With COc1c(OC(=O)c2c(Cl)cc(Cl)cc2Cl)cc2c(c1O)[C@@H]1O[C@H](COC(=O)c3c(Cl)cc(Cl)cc3Cl)[C@@H](O)[C@H](O)[C@H]1OC2=O as the molecule, how does the logD [1] read?
**A.** 3.89

**Q.** What about the Stability [3] of the same molecule?
**A.** 87.5%

**Q.** And the logP [4]?
**A.** 3.693

**Q.** And the remaining at 24 h [5]?
**A.** 76%

**Q.** And the Stability [6]?
**A.** 86.5%

**Q.** Which results are given for COc1c(O)cc2c(c1O)[C@@H]1O[C@H](CO)[C@@H](O)[C@H](O)[C@H]1OC2=O [BERGENIN]?
**A.** solubility [7]: > 1 mg/mL; logD [1]: -0.947; IC50 [8]: 12.5 µM; solubility [9]: 1290 µg/mL (≈ 3.93 mM); logP [10]: -1.06; Stability [3]: 101%; logP [4]: -0.555; remaining at 24 h [5]: 102%; IC50 [11]: 208 nM; solubility [12]: 1220 µg/mL (≈ 3.72 mM); solubility [13]: 1080 µg/mL (≈ 3.29 mM); Stability [6]: 111%

**Q.** Which logD [1] does the source give for COc1c(OC(=O)c2ccc(C(C)(C)C)cc2)cc2c(c1OC(=O)c1ccc(C(C)(C)C)cc1)[C@@H]1O[C@H](COC(=O)c3ccc(C(C)(C)C)cc3)[C@@H](OC(=O)c3ccc(C(C)(C)C)cc3)[C@H](OC(=O)c3ccc(C(C)(C)C)cc3)[C@H]1OC2=O here?
**A.** 0.162

**Q.** And the Stability [3]?
**A.** 86.1%

**Q.** And the logP [4]?
**A.** 0.771

**Q.** And the remaining at 24 h [5]?
**A.** 104%

**Q.** And the Stability [6]?
**A.** 109%

**Q.** Which solubility [7] does the source give for Nc1ncn([C@@H]2O[C@H](CO)[C@@H](O)[C@H]2O)c(=O)n1 [AZACITIDINE] here?
**A.** 89 mg/mL (≈ 364 mM)

**Q.** And the logP [10]?
**A.** -3.1

**Q.** Which logD [1] does the source give for COc1c(OC(=O)c2ccc(C(C)(C)C)cc2)cc2c(c1OC(=O)c1ccc(C(C)(C)C)cc1)[C@@H]1O[C@H](COC(=O)c3ccc(C(C)(C)C)cc3)[C@@H](O)[C@H](O)[C@H]1OC2=O here?
**A.** 0.552

**Q.** And the Stability [3]?
**A.** 93.5%

**Q.** What about the logP [4] of the same molecule?
**A.** 0.599

**Q.** And the remaining at 24 h [5]?
**A.** 95%

**Q.** And the Stability [6]?
**A.** 106%

**Q.** With COc1c(OC(C)=O)cc2c(c1O)[C@@H]1O[C@H](COC(C)=O)[C@@H](O)[C@H](O)[C@H]1OC2=O as the molecule, how does the logD [1] read?
**A.** -1.06

**Q.** And the logP [4]?
**A.** -0.494

**Q.** For COc1c(OC(=O)CC(C)C)cc2c(c1OC(=O)CC(C)C)[C@@H]1O[C@H](COC(=O)CC(C)C)[C@@H](OC(=O)CC(C)C)[C@H](OC(=O)CC(C)C)[C@H]1OC2=O, which logD [1] is on record?
**A.** 6.45

**Q.** And the logP [4]?
**A.** 6.358

**Q.** For COc1c(O)cc2c(c1O)[C@@H]1O[C@H](COC(=O)c3ccc([N+](=O)[O-])cc3)[C@@H](O)[C@H](O)[C@H]1OC2=O, which logD [1] is on record?
**A.** 1.53

**Q.** And the logP [4]?
**A.** 1.563

**Q.** Which logD [1] does the source give for CCCOc1cc2c(c(OCCC)c1OC)[C@@H]1O[C@H](CO)[C@@H](O)[C@H](O)[C@H]1OC2=O here?
**A.** 1.51

**Q.** And the logP [4]?
**A.** 1.655

**Q.** With COc1c(OC(C)=O)cc2c(c1OC(C)=O)[C@@H]1O[C@H](COC(C)=O)[C@@H](OC(C)=O)[C@H](O)[C@H]1OC2=O as the molecule, how does the logD [1] read?
**A.** 0.429

**Q.** What about the Stability [3] of the same molecule?
**A.** 41.8%

**Q.** And the logP [4]?
**A.** 1.181

**Q.** And the Stability ([5]; buffer, pH 4, 24 h)?
**A.** 122.03%

**Q.** What about the Stability [6] of the same molecule?
**A.** 92.3%

**Q.** For COc1c(OCc2ccccc2)cc2c(c1OCc1ccccc1)[C@@H]1O[C@H](CO)[C@@H](O)[C@H](O)[C@H]1OC2=O, which logD [1] is on record?
**A.** 1.98

**Q.** And the logP [2]?
**A.** 1.965

**Q.** And the Stability [3]?
**A.** 90.5%

**Q.** What about the remaining at 24 h [5] of the same molecule?
**A.** 52.4%

**Q.** What about the Stability [6] of the same molecule?
**A.** 68.8%

**Q.** Which results are given for COc1c(OC(=O)c2ccc([N+](=O)[O-])cc2)cc2c(c1O)[C@@H]1O[C@H](COC(=O)c3ccc([N+](=O)[O-])cc3)[C@@H](O)[C@H](O)[C@H]1OC2=O?
**A.** logD [1]: 2.65; Stability [3]: 59.5%; logP [4]: 2.508; remaining at 24 h [5]: 45%; Stability [6]: 91.6%

**Q.** Which logD [1] does the source give for COc1c(OC(=O)c2ccccc2C)cc2c(c1OC(=O)c1ccccc1C)[C@@H]1O[C@H](COC(=O)c3ccccc3C)[C@@H](OC(=O)c3ccccc3C)[C@H](O)[C@H]1OC2=O here?
**A.** 1.61

**Q.** What about the logP [4] of the same molecule?
**A.** 1.751

**Q.** For COc1c(OC(=O)c2c(F)cccc2F)cc2c(c1O)[C@@H]1O[C@H](COC(=O)c3c(F)cccc3F)[C@@H](O)[C@H](O)[C@H]1OC2=O, which logD [1] is on record?
**A.** 1.86

**Q.** What about the logP [4] of the same molecule?
**A.** 1.801
